Results as given in the RNAGym collection of RNA variant scans (doi:10.1126/science.aae0568).
Variants at the floor of the assay were thinned out.

B1: tRNA (parent)
chain: GUUCCGUUGGCGUAAUGGUAACGCGUCUCCCUCCUAAGGAGAAGACUGCGGGUUCGAGUCCCGUACGGAACG

Variants of: B1
Experiment: yeast fitness relative to wild type (ratio to wild type); higher = fitter; tRNA-Arg(CCU), competitive growth, 37 C, YPD
Procedure, shortened: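 For this measurement, the tRNA-Arg(CCU) gene was varied by chemical synthesis at a 3% per-site mutation rate across 69 sites, and each variant was placed at the native genomic locus in Saccharomyces cerevisiae. The pooled strains went through a 24-hour competition in YPD at 37°C in six parallel replicates, with amplicons from start and end populations read by 100-nucleotide paired-end sequencing. Darwinian fitness relative to wild type followed from the change in each genotype's frequency. Genotypes needed ≥ 100 starting reads, and estimates < 0.5 were set to 0.5.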

Variant | yeast fitness
GUUCCGUUGGCGUAAUGGUAGCGCGUCUCCCUCCUAAGGAGAAGUCUGCGGGUUCGAGUCCCGUACGGAACG | 0.902
GUUCCGUUGGCGUAAUGGUAGCGCGUCUCCCUCCUAAGGAGAAGGCUGCGGGUUCGAGUCCCGUACGGAACG | 0.91
GUUCCGUUGGCGUAAUGGUAGCGCGUCUCCCUCCUAAGGAGAAGCCUGCGGGUUCGAGUCCCGUACGGAACG | 0.89
GUUCCGUUGGCGUAAUGGUAGCGCGUCUUCCUCCUAAGGAGAAGUCUGCGGGUUCGAGUCCCGUACUGAACG | ≤ 0.5
GUUCCGUUGGCGUAAUGGUAGCGCGUUUCCCUCCUAAGGAGAAGACUGCGGGUUAGAGUCCCGUACGGAACG | 0.701
GUUCCGUUGGCGUAAUGGUAGCGCGUAUCCCUCGUAAAGAGAAGACUGCGGGUUCGAGUCCCCUACGGAACG | ≤ 0.5
GUUCCGUUGGCGUAAUGGUAGCGCGUCUCCCUCCUAAGGAGAAGUCUGCGGGUUCGAGUCCCGUUCGGAACG | 0.674
GUUCCGUUGGCGUAAUGGUAGUGCGUCUCCCUCCUAAGGAGAAGACUGCGGGUUCGAGUACCGUACGGAACG | ≤ 0.5
GUUCCGUUGGCGUAAUGGUAGCGCGUCUUCCUCCUAAAGAGAAGACUGCGGGUUCGAGUCCUGUACCGAACG | 0.629
GUUCCGUUGGCGUAAUGGUAGCGCGUGUUCCUCCGAAGGAGAAGACUGCGGGUUCGAGUCCCGUACGGAACG | 0.552
GUUCCGUUGGCGUAAUGGUAGUGCGUCUCCCUCCUAAGGAGAAGACUGCGGGUUCGAGUCCCGUACAGAACG | 0.575
GUUCCGUUGGCGUAAUGGUAGAGCGUCUCCCUCCUAAGGAGAAGACUGCGGGUUAGAGUCCCGUACCGAACG | ≤ 0.5
GUUCCGUUGGCGUAAUGGUAGCGCGUCUCCCUCCUAAGGAGAAGACUGCGGGUUCGAGUCCCGUACGGCACG | 0.932
GUUCCGUUGGCGUAAUGGUAGCGCGUCUCCCUCCUAAGGAGAAGCCUGCGGGUUCGAGCCCCGUACGGAACG | 0.732
GUUCCGUUGGCGUAAUGGUAGUGCGUCUCCCUCCUAAGGAGACGACUGCGGGUUCGAGUCCCGUACGGAACG | 0.57
GUUCCGUUGGCGUAAUGGUAGCGAGUCUCCCUCCUAAGGAGAUGACUGCGGGUUCGUGUCCCGUAAGGAACG | 0.574
GUUCCGUUGGCGUAAUGGUAGCGCGUCUGCCUCCUAAGGAGAAGACUGCGGGUUCGAGUCCCGUUCUGAACG | ≤ 0.5
GUUCCGUUGGCGUAAUGGUAGCGCGUCUCCCUCCUAAGGAGAAGGGUGCGGGUUCGAGUCCCGUACGGAACG | 0.802
GUUCCGUUGGCGUAAUGGUAGUGCGUCUCCCUCCUGAGGAGAAGACUGCGGGCUCGCGUCCCGUACGGUACG | ≤ 0.5
GUUCCGUUGGCGUAAUGGUAGUGGCUCUCCCACUUAAGCAGAAGGCUGCGGGUUCGAGUCCCGUACGGAACG | ≤ 0.5
GUUCCGUUGGCGUAAUGGUAGUGCGUCUCCCUCCUAAGGAGAAGACUGCGGGUUCGAGUCCCCUACGGCACG | 0.524
GUUCCGUUGGCGUAAUGGUAGUGCGUCUGCCUCCUAAGGAGAAGCCUGCGGGUUCGAGUCCCGUACGGAACG | 0.515
GUUCCGUUGGCGUAAUGGUAGAGCGUCUCCCUCCUAAGGAGAAGACUGCGGGUUCAAGUCCCGUACGGAACG | 0.763
GUUCCGUUGGCGUAAUGGUAGCGUGUCUCCCUUCUAAGGAGAAGACUGCGGGUUCGAGUCCCGUACGGAACG | ≤ 0.5
GUUCCGUUGGCGUAAUGGUAGUGCGUCUCGCUCCUAAGGAGAAGACUGCGAGUUCGAGUCCCGUACGGAACG | 0.538

Variant | yeast fitness
GUUCCGUUGGCGUAAUGGUAGCGCGUGUCCCUCCUAAGGAGAAGACUGCGGGUUCGAGUCCCGUACAGAACG | ≤ 0.5
GUUCCGUUGGCGUAAUGGUAGCGCGUCUCCCUCCUAAGGAGAUGACUGCGGGUUCGAGUCACGUACGGAACG | ≤ 0.5
GUUCCGUUGGCGUAAUGGUAGUGCGUCUCCCUCCUAAGGAGAAGACUGCGGGUUCGAGUCCCGUACGGAUCG | 0.619
GUUCCGUUGGCGUAAUGGUAGCGCGUUUCCCUCCUAACGAGAAGACUGCGGGUUCGAGUCCCGUACGCAACG | ≤ 0.5
GUUCCGUUGGCGUAAUGGUAGCGAGUCUCCCUCCUAAGGAGAAGACUGCGGGUUCGAGUCCCGUACGGAACG | 0.661
GUUCCGUUGGCGUAAUGGUAGCGGGUCUCCCUCCUAAGGAGAAGACUGCGGGUUCGAGUCCCGUACGGAACG | 0.642
GUUCCGUUGGCGUAAUGGUAGCGCGUCUUCUUCCUAAGGAGAAGACUGCGGGUUCGAGUCCCGUACGGAACG | ≤ 0.5
GUUCCGUUGGCGUAAUGGUAGCGCGUGUCCCUCCUAAGGAGAAGACUGUGGGUUCGAGUCCCGUACGGAACG | 0.557
GUUCCGUUGGCGUAAUGGUAGCGCGUAUCCCUCCUAAGGAGAAGACUGCGGGUUCGAGUCCCGUACCGAACG | ≤ 0.5
GUUCCGUUGGCGUAAUGGUAGGGCGUCUGCCUCCUAAGGAGAAGACUGCGGGUUCGAGUCCCGUACGGAACG | ≤ 0.5
GUUCCGUUGGCGUAAUGGUAGUGUGUCUCCCUCCUAUGGAGAAGGGUGCGGGUUCGAGUCCCGUACGCAACG | ≤ 0.5
GUUCCGUUGGCGUAAUGGUAGCGCGUAUCCCUCCUAUGGAGAAGACUGCAGGUUCGAGUCCCGUAUGGAACG | ≤ 0.5
GUUCCGUUGGCGUAAUGGUAGCGCGUCUCCCUCCUAAGGAGAAGACUGCGGGUUCGAGUCCCGUCCGGAACG | 0.924
GUUCCGUUGGCGUAAUGGUAGCGCGUCUCCCUCCUAAGGAGAAGACUGCGGGUUCGAGUCCCGUUCGGAACG | 0.848
GUUCCGUUGGCGUAAUGGUAGCGCGUCUACCUCCUAAGGAGAAGACUGCGGGUUCGAGUCCCGUACGGAACG | 0.693
GUUCCGUUGGCGUAAUGGUAGCGCGUCUGCCUCCUAAGGAGAAGACUGCGGGUUCGAGUCCCGUACGGAACG | 0.625
GUUCCGUUGGCGUAAUGGUAGCGCGUCUGCCUCCUAAGGAGAAGACGGCGGGUUCGAGUCCCGUACGGAACG | ≤ 0.5
GUUCCGUUGGCGUAAUGGUAGCGCGUCUACCUCCUAAGGAGAAGACUCCGGGUUCGAGUCCCGUACGGAACG | 0.57
GUUCCGUUGGCGUAAUGGUAGCGCGUCUCCCUCCUAAGGAGAAGACUGCGGGUUCGAGUCCCGUACGGAUCG | 1
GUUCCGUUGGCGUAAUGGUAGUGCGUCUCCCUCCUAAGGACAAGACUGCGGGUUCGAGUCCCGUACGGAACG | 0.66
GUUCCGUUGGCGUAAUGGUAGCGCGUGUCCGUCCUAAGGAGAAGACUGCGGGUUCGAGUCCCGUACGGAACG | 0.523
GUUCCGUUGGCGUAAUGGUAGCGCGUCUUCCUCUUAAGGAGAAGACUGCGGGUUAGAGUGCCGUACGGAACG | ≤ 0.5
GUUCCGUUGGCGUAAUGGUAGCGCGUAUCCCUCCUAUGGAGAAGACUGCAGGUUCGAGUCCCGUACGGAACG | 0.531
GUUCCGUUGGCGUAAUGGUAGCGCGUAUCCCUCCUAUGGAGAAGAUUGCGGGUUCGAGUCCCGUAUGGAACG | ≤ 0.5
GUUCCGUUGGCGUAAUGGUAGCGCGUCUACCUCCUAGGGAGUAGACUGCGGGUUCGAGUCCCGUACGGAACG | 0.516

Variant | yeast fitness
GUUCCGUUGGCGUAAUGGUAGCGCGUCUGCCUCCUAAGGAGAAGACUGCGGGUUUGAGUCCCGUACGGCACG | ≤ 0.5
GUUCCGUUGGCGUAAUGGUAGCGCGUCUCCCUCCUAAGGAGAAGACUGCGGGUUCGUGUCCCGUACGGAACG | 0.97
GUUCCGUUGGCGUAAUGGUAGCGCGUCUCCCUCCUAAGGAGAAGACUGCGGGUUCGGGUCCCGUACGGAACG | 0.875
GUUCCGUUGGCGUAAUGGUAGUGCGUCUCCCUCCUAAGGAGAAGACUGCGGGUUCGAGUCCCGUACGGAACG | 0.683
GUUCCGUUGGCGUAAUGGUAGAGCGUCUCCCUCCUAAGGAGAAGACUGCGGGUUCGAGUCCCGUACGGAACG | 0.834
GUUCCGUUGGCGUAAUGGUAGCGGGUCUCCCUCCUAUGGAGAAGACUGAGGGUUCGAGUCCCGUACGGAACG | ≤ 0.5
GUUCCGUUGGCGUAAUGGUAGUGCGUCUCCCUCCUAAGGAGAAGACUGCGGGUUCGAGUCCCGUAUGCAACG | ≤ 0.5
GUUCCGUUGGCGUAAUGGUAGCGGGUCUCCCUCCUAAGGAGAAGACUCCGGGUUCGAGUCCCGUACGGAACG | ≤ 0.5
GUUCCGUUGGCGUAAUGGUAGCGGGUCUCCGUCCUAAGGAGAUGACUGCGGGUUCGAGUCCCGUACGGAACG | ≤ 0.5
GUUCCGUUGGCGUAAUGGUAGUGCGUCUCCCCACUAGGGAGAAGACUGCGGGUUCGCGUCCCGUACGGAACG | ≤ 0.5
GUUCCGUUGGCGUAAUGGUAGCGUGUCUCCCUCCUUAGGAGAAGACUGCGGGUUCGAGUCCCGUAUGGUACG | ≤ 0.5
GUUCCGUUGGCGUAAUGGUAGCGCGUCUCCCUCCUAAGGAGAAGCCUGCGGGUUCGAGUCCCGUAUGGAACG | 0.555
GUUCCGUUGGCGUAAUGGUAGCGCGUAUCCCUCCUAAGCAGAAGACUGCGGGUUUGAGUCCCGUCCGGAACG | ≤ 0.5
GUUCCGUUGGCGUAAUGGUAGCGCGUCUCCCUCCUAAGGAGAAGUCUGCGGGUUCGAGUCCCGUACGGUACG | 1.07
GUUCCGUUGGCGUAAUGGUAGCGCGUAUCCCUCCUUAGGGGAAGACUGCGGGUUCGAGUCCCGUACGGAACG | 0.587
GUUCCGUUGGCGUAAUGGUAGUGCGUCUCCCUCCUAAGGAGUAGACUGCGGGUUCGAGUCCCGUACGGUACG | ≤ 0.5
GUUCCGUUGGCGUAAUGGUAGUGCGUCUCCCUCCUAAGGAGAAGACUGCGGGUUUGAGUCCCGUACGGAACG | 0.567
GUUCCGUUGGCGUAAUGGUAGCGCGUUUCCCUCCUAUGGAGAAGUCUGCGGGUUCGAGUCCGGUACGGAACG | ≤ 0.5
GUUCCGUUGGCGUAAUGGUAGCGCGUCUCCCUCCUAAGGAGAAGGCUGCGGGUUCGAGUCCCGUACAGAACG | 1
GUUCCGUUGGCGUAAUGGUAGCGCGUCUCCCUCCUAAGGAGAAGGCUGCGGGUUCGAGUCCCGUCCGGAACG | 0.977
GUUCCGUUGGCGUAAUGGUAGCGUGUCUCCCUCCUAAGGAGAACACUGCGGGUUCGAGUCCCGUACGGAACG | 0.583
GUUCCGUUGGCGUAAUGGUAGCGCGUCUUCCUCCUAAGGAGAAGACUGCGGGUUCGGGUCCCGUACGGAACG | 0.602
GUUCCGUUGGCGUAAUGGUAGGGCGUCUCCCUCCGCAGGAGAAGACUGCGGGUUCGAGUCCCGUACGGAACG | 0.746
GUUCCGUUGGCGUAAUGGUAGUGCGUCUCCCUCCUAAGGAGAAGCCUGCGGGUUCGAGUCCCGUACGGAACG | 0.539
GUUCCGUUGGCGUAAUGGUAGCGCGUCUUCCUCCUAAGGAGAAGUCUGCGGGUUCGAGUCCCGUACGGAACG | 0.86
